Laboratory results taken from ChEMBL document CHEMBL1146231, “Novel semisynthetic derivative of antibiotic Eremomycin active against drug-resistant gram-positive pathogens including Bacillus anthracis” (J Med Chem, 2007).
Converted amounts (≈) assume the structure as drawn.

Key:
Enterococcus faecalis [1] = experiment: Antimicrobial activity against vancomycin-resistant Enterococcus faecalis 560 isolate; assay type: functional
Method in brief: (§1)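 MICs were run by broth microdilution as recommended by NCCLS, in cation-adjusted Mueller-Hinton broth. Compound was serially diluted 2-fold, over a final range of 64 to 0.03 µg/mL after inoculation.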

[2] = system: Staphylococcus epidermidis; experiment: Antimicrobial activity against Staphylococcus epidermidis 533 isolate; assay type: functional; method in brief: as §1
Staphylococcus aureus [3] = experiment: Antimicrobial activity against glycopeptide intermediate resistant Staphylococcus aureus 3798 isolate; assay type: functional; method in brief: as §1
Enterococcus faecalis [4] = experiment: Antimicrobial activity against vancomycin-susceptible Enterococcus faecalis 559 isolate; assay type: functional; method in brief: as §1
Staphylococcus aureus [5] = experiment: Antimicrobial activity against glycopeptide intermediate resistant Staphylococcus aureus 3793 isolate; assay type: functional; method in brief: as §1
Enterococcus faecium [6] = experiment: Antimicrobial activity against vancomycin-resistant Enterococcus faecium 569 isolate; assay type: functional; method in brief: as §1
[7] = system: Staphylococcus haemolyticus; experiment: Antimicrobial activity against Staphylococcus haemolyticus 602 isolate; assay type: functional; method in brief: as §1
Enterococcus faecium [8] = experiment: Antimicrobial activity against vancomycin-susceptible Enterococcus faecium 568 isolate; assay type: functional; method in brief: as §1
[9] = Bioavailability in BALB/c mouse at 70 mg/kg, po; assay type: ADME, organism-based; settings: in vivo
Method in brief: (§2)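 Female BALB/c mice received the test compound by the iv, sc, ip or po route. Plasma exposure gave Cmax, bioavailability from the sc, ip and po routes, iv half-life, clearance and Vss. Clinical observations and mortality were also recorded.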

[10] = Volume of distribution in BALB/c mouse at 25 mg/kg, iv; assay type: ADME, organism-based; design: dose 25 mg/kg, route intravenous; settings: in vivo, read-out: Vss; method in brief: as §2
[11] = Bioavailability in BALB/c mouse at 25 mg/kg, sc; assay type: ADME, organism-based; settings: in vivo; method in brief: as §2
[12] = Clearance in BALB/c mouse at 25 mg/kg, iv; assay type: ADME, organism-based; design: dose 25 mg/kg, route intravenous; settings: in vivo; method in brief: as §2
[13] = Cmax in BALB/c mouse at 25 mg/kg, ip; assay type: ADME, organism-based; design: dose 25 mg/kg, route intraperitoneal; settings: in vivo; method in brief: as §2
[14] = Half life in BALB/c mouse at 25 mg/kg, iv; assay type: ADME, organism-based; design: dose 25 mg/kg, route intravenous; settings: in vivo; method in brief: as §2
[15] = Cmax in BALB/c mouse at 25 mg/kg, iv; assay type: ADME, organism-based; design: dose 25 mg/kg, route intravenous; settings: in vivo; method in brief: as §2
[16] = Cmax in BALB/c mouse at 25 mg/kg, sc; assay type: ADME, organism-based; design: dose 25 mg/kg, route subcutaneous; settings: in vivo; method in brief: as §2
[17] = Bioavailability in BALB/c mouse at 25 mg/kg, ip; assay type: ADME, organism-based; settings: in vivo; method in brief: as §2
Staphylococcus aureus [18] = experiment: Antimicrobial activity against methicillin-resistant Staphylococcus aureus Stau_HIP5827 isolate; assay type: functional; method in brief: as §1
Enterococcus faecalis [19] = experiment: Antimicrobial activity against vancomycin-susceptible Enterococcus faecalis Enfa_29212 isolate; assay type: functional; method in brief: as §1
Enterococcus faecalis [20] = experiment: Antimicrobial activity against vancomycin-resistant Enterococcus faecalis Enfa_t29862 isolate; assay type: functional; method in brief: as §1
Enterococcus faecalis [21] = experiment: Antimicrobial activity against vancomycin-resistant Enterococcus faecalis Enfa_vre-2 isolate; assay type: functional; method in brief: as §1
Escherichia coli = experiment: Antimicrobial activity against Escherichia coli Esco_25922 isolate; assay type: functional
Bacillus anthracis [22] = experiment: Antimicrobial activity against Bacillus anthracis HH105-6 isolate; assay type: functional
Mus musculus [23] = experiment: Survival of pulmonary anthrax BALB/c mouse model infected with Bacillus anthracis Ames at 30 mg/kg, sc after 6 days; assay type: functional; settings: 144 h, route subcutaneous
Bacillus anthracis [24] = experiment: Antimicrobial activity against Bacillus anthracis HH105-5R isolate; assay type: functional
Staphylococcus aureus [25] = experiment: Antimicrobial activity against methicillin-resistant Staphylococcus Stau_33591 isolate; assay type: functional; method in brief: as §1
Bacillus anthracis [26] = experiment: Antimicrobial activity against Bacillus anthracis HH113-6R isolate; assay type: functional
Bacillus anthracis [27] = experiment: Antimicrobial activity against Bacillus anthracis HHT105-5R isolate; assay type: functional
Mus musculus [28] = experiment: Survival of BALB/c mouse pulmonary challenged with Bacillus anthracis at 3 mg/kg; assay type: functional
Staphylococcus aureus [29] = experiment: Antimicrobial activity against methicillin-resistant Staphylococcus aureus Stau_b11386 isolate; assay type: functional; method in brief: as §1
Bacillus anthracis [30] = experiment: Antimicrobial activity against Bacillus anthracis HH105-5 isolate; assay type: functional
Mus musculus [31] = experiment: Survival of BALB/c mouse pulmonary challenged with Bacillus anthracis at 1 mg/kg; assay type: functional
Mus musculus [32] = experiment: Survival of pulmonary anthrax BALB/c mouse model infected with Bacillus anthracis Ames at 10 mg/kg, sc after 6 days; assay type: functional; settings: 144 h, route subcutaneous
Staphylococcus aureus [33] = experiment: Antimicrobial activity against methicillin-resistant Staphylococcus aureus Stau_29213 isolate; assay type: functional; method in brief: as §1
Bacillus anthracis [34] = experiment: Antimicrobial activity against Bacillus anthracis Ames; assay type: functional
Mus musculus [35] = experiment: Survival of BALB/c mouse pulmonary challenged with Bacillus anthracis at 0.3 mg/kg; assay type: functional
Streptococcus pyogenes = experiment: Antimicrobial activity against Streptococcus pyogenes Stpy_8668 isolate; assay type: functional
Mus musculus [36] = experiment: Survival of pulmonary anthrax BALB/c mouse model infected with Bacillus anthracis Ames at 30 mg/kg, sc twice daily for 6 days; assay type: functional; settings: 144 h, route subcutaneous
Mus musculus [37] = experiment: Survival of BALB/c mouse pulmonary challenged with Bacillus anthracis at 10 mg/kg; assay type: functional
Mus musculus [38] = experiment: Survival of pulmonary anthrax BALB/c mouse model infected with Bacillus anthracis Ames at 100 mg/kg, sc after 6 days; assay type: functional; settings: 144 h, route subcutaneous
Staphylococcus aureus [39] = experiment: Antimicrobial activity against methicillin-resistant Staphylococcus aureus Stau_Mu50-HIP5406 isolate; assay type: functional; method in brief: as §1
Mus musculus [40] = species on record: Mus musculus; experiment: Effect on survival of BALB/c mouse infected with Staphylococcus aureus PGO#172; assay type: functional
Method in brief: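 Mice received a lethal dose of S. aureus PGO#172 (ATCC#29213) by intraperitoneal injection. They were treated with an iv bolus at 1, 5, 10, 25 or 50 mg/kg, in groups of five. Mortality was the endpoint, and ED50 was derived from the dose-response.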

SMILES	MIC (Enterococcus faecalis [1])	MIC [2]	MIC (Staphylococcus aureus [3])	MIC (Enterococcus faecalis [4])	MIC (Staphylococcus aureus [5])	MIC (Enterococcus faecium [6])	MIC [7]	MIC (Enterococcus faecium [8])	MIC (Staphylococcus aureus [18])	MIC (Enterococcus faecalis [19])	MIC (Enterococcus faecalis [20])	MIC (Enterococcus faecalis [21])	MIC (Escherichia coli)	further results
CN[C@H](CC(C)C)C(=O)N[C@H]1C(=O)N[C@@H](CC(N)=O)C(=O)N[C@H]2C(=O)N[C@H]3C(=O)N[C@H](C(=O)N[C@H](C(=O)NC4C5CC6CC(C5)CC4C6)c4cc(O)cc(O)c4-c4cc3ccc4O)[C@H](O[C@@H]3C[C@@](C)(N)[C@H](O)[C@@H](C)O3)c3ccc(cc3)Oc3cc2cc(c3O[C@H]2O[C@@H](CO)[C@H](O)[C@@H](O)[C@@H]2O[C@H]2C[C@](C)(N)[C@@H](O)[C@H](C)O2)Oc2ccc(cc2Cl)[C@H]1O (some centres undefined)	16 mg/L (≈ 9.46 µM)	0.5 mg/L (≈ 0.296 µM)	2 mg/L (≈ 1.18 µM)	1 mg/L (≈ 0.591 µM)	2 mg/L (≈ 1.18 µM)	16 mg/L (≈ 9.46 µM)	1 mg/L (≈ 0.591 µM)	1 mg/L (≈ 0.591 µM)						
CN[C@H](CC(C)C)C(=O)N[C@H]1C(=O)N[C@@H](CC(N)=O)C(=O)N[C@H]2C(=O)N[C@H]3C(=O)N[C@H](C(=O)N[C@H](C(=O)NC45CC6CC(CC(C6)C4)C5)c4cc(O)cc(O)c4-c4cc3ccc4O)[C@H](O[C@@H]3C[C@@](C)(N)[C@H](O)[C@@H](C)O3)c3ccc(cc3)Oc3cc2cc(c3O[C@H]2O[C@@H](CO)[C@H](O)[C@@H](O)[C@@H]2O[C@H]2C[C@](C)(N)[C@@H](O)[C@H](C)O2)Oc2ccc(cc2Cl)[C@H]1O [listing 1 of 2 here]														bioavailability [9]: 0%; Vd [10]: 2.18 L/kg; bioavailability [11]: 78%; clearance [12]: 0.536 L/h/kg; Cmax [13]: 9.7 µg/mL; half-life [14]: 2.8 h; Cmax [15]: 11.5 µg/mL; Cmax [16]: 7.2 µg/mL; bioavailability [17]: 95%
CN[C@H](CC(C)C)C(=O)N[C@H]1C(=O)N[C@@H](CC(N)=O)C(=O)N[C@H]2C(=O)N[C@H]3C(=O)N[C@H](C(=O)N[C@H](C(=O)O)c4cc(O)cc(O)c4-c4cc3ccc4O)[C@H](O)c3ccc(c(Cl)c3)Oc3cc2cc(c3O[C@@H]2O[C@H](CO)[C@@H](O)[C@H](O)[C@H]2O[C@H]2C[C@](C)(N)[C@H](O)[C@H](C)O2)Oc2ccc(cc2Cl)[C@H]1O [VANCOMYCIN]	> 128 mg/L		8 mg/L (≈ 5.52 µM)	1 mg/L (≈ 0.69 µM)	16 mg/L (≈ 11 µM)	> 128 mg/L	2 mg/L (≈ 1.38 µM)		8 mg/L (≈ 5.52 µM)	2 mg/L (≈ 1.38 µM)	> 64 mg/L	> 64 mg/L	> 50 mg/L	
CN[C@H](CC(C)C)C(=O)N[C@H]1C(=O)N[C@@H](CC(N)=O)C(=O)N[C@H]2C(=O)N[C@H]3C(=O)N[C@H](C(=O)N[C@H](C(=O)NC45CC6CC(CC(C6)C4)C5)c4cc(O)cc(O)c4-c4cc3ccc4O)[C@H](O[C@@H]3C[C@@](C)(N)[C@H](O)[C@@H](C)O3)c3ccc(cc3)Oc3cc2cc(c3O[C@H]2O[C@@H](CO)[C@H](O)[C@@H](O)[C@@H]2O[C@H]2C[C@](C)(N)[C@@H](O)[C@H](C)O2)Oc2ccc(cc2Cl)[C@H]1O [listing 2 of 2 here]	8 mg/L (≈ 4.73 µM)	0.25 mg/L (≈ 0.148 µM)	2 mg/L (≈ 1.18 µM)	0.5 mg/L (≈ 0.296 µM)	1 mg/L (≈ 0.591 µM)	4 mg/L (≈ 2.37 µM)	0.25 mg/L (≈ 0.148 µM)	0.5 mg/L (≈ 0.296 µM)	1.56 mg/L (≈ 0.922 µM)	0.4 mg/L (≈ 0.237 µM)	6.25 mg/L (≈ 3.7 µM)	12.5 mg/L (≈ 7.39 µM)	> 50 mg/L	MIC (Bacillus anthracis [22]): 0.5 mg/L (≈ 0.296 µM); survival at 30 mg/kg (Mus musculus [23]): 88%; MIC (Bacillus anthracis [24]): 0.25 mg/L (≈ 0.148 µM); MIC (Staphylococcus aureus [25]): 0.78 mg/L (≈ 0.461 µM); MIC (Bacillus anthracis [26]): 0.5 mg/L (≈ 0.296 µM); MIC (Bacillus anthracis [27]): 0.25 mg/L (≈ 0.148 µM); survival at 3 mg/kg (Mus musculus [28]): 62.5%; MIC (Staphylococcus aureus [29]): 0.78 mg/L (≈ 0.461 µM); MIC (Bacillus anthracis [30]): 0.5 mg/L (≈ 0.296 µM); survival at 1 mg/kg (Mus musculus [31]): 50%; survival at 10 mg/kg (Mus musculus [32]): 88%; MIC (Staphylococcus aureus [33]): 0.78 mg/L (≈ 0.461 µM); MIC (Bacillus anthracis [34]): 0.5 mg/L (≈ 0.296 µM); survival at 0.3 mg/kg (Mus musculus [35]): 12.5%; MIC (Streptococcus pyogenes): 0.2 mg/L (≈ 0.118 µM); survival at 30 mg/kg (Mus musculus [36]): 86%; survival at 10 mg/kg (Mus musculus [37]): 85.7%; survival at 100 mg/kg (Mus musculus [38]): 100%; MIC (Staphylococcus aureus [39]): 0.4 mg/L (≈ 0.237 µM); ED50 (Mus musculus [40]): 20.4 mg/kg
CN[C@H](CC(C)C)C(=O)N[C@H]1C(=O)N[C@@H](CC(N)=O)C(=O)N[C@H]2C(=O)N[C@H]3C(=O)N[C@H](C(=O)N[C@H](C(=O)NC(C)C4C5CC6CC(C5)CC4C6)c4cc(O)cc(O)c4-c4cc3ccc4O)[C@H](O[C@@H]3C[C@@](C)(N)[C@H](O)[C@@H](C)O3)c3ccc(cc3)Oc3cc2cc(c3O[C@H]2O[C@@H](CO)[C@H](O)[C@@H](O)[C@@H]2O[C@H]2C[C@](C)(N)[C@@H](O)[C@H](C)O2)Oc2ccc(cc2Cl)[C@H]1O (some centres undefined)	16 mg/L (≈ 9.31 µM)	0.5 mg/L (≈ 0.291 µM)	2 mg/L (≈ 1.16 µM)	1 mg/L (≈ 0.582 µM)	4 mg/L (≈ 2.33 µM)	16 mg/L (≈ 9.31 µM)	1 mg/L (≈ 0.582 µM)	0.5 mg/L (≈ 0.291 µM)						
